From ChEMBL document CHEMBL1127345, “Synthesis, binding properties, and 18F labeling of fluorocarazolol, a high-affinity beta-adrenergic receptor antagonist” (J Med Chem, 1994) come the findings set out here.

Data set [1] concerns Mus musculus. Description: The in vivo tissue distribution of mouse kidney without Propranolol preadministration in 90 min, value was fractional dose per fractional body weight of the organ. As to conditions: 1.5 h.
For data set [2], the system named is Mus musculus. Description: The in vivo tissue distribution of mouse heart with Propranolol administration after 60 min, value was fractional dose per fractional body weight of the organ. Particulars: 1 h. In kind it is ADME, organism-based. A digest of the protocol:
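Male CF-1 mice, 25–30 g, anesthetized with 2 mg sodium pentobarbital ip. Propranolol pretreatment was 0.1 mL of 1 mg/mL iv by tail vein. About 30 min later, 0.1 mL of 1–2 mCi/mL [18F]tracer was given by tail vein. Mice were killed by cervical dislocation at set times. Organs were weighed and counted against weighed dose standards. %ID/g × body weight/100 gave fractional dose per fractional body weight. Blood and heart n=5.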

`CC(C[18F])NC[C@@H](O)COc1cccc2[nH]c3ccccc3c12` (some centres undefined): the Dose/organ in data set [1] is listed as 1.5; in data set [2] it was 0.57.
For the molecule `CC(C[18F])NC[C@H](O)COc1cccc2[nH]c3ccccc3c12` (some centres undefined), the Dose/organ was 1.33 in data set [1] and 0.29 in data set [2].
